Laboratory results: BindingDB's records for doi:10.1016/j.bmcl.2019.05.024 (Harvard Medical School, 2019)

Experiments:
[1] = molecular target: Cyclin-dependent kinase 14 (Homo sapiens, UniProt O94921); experiment: Inhibition of FLAG-tagged CDK14 (unknown origin) expressed in human HEK293 cells assessed as blocking of CDK14 pulldown incubated for 4 hrs by biotinylated JNK-IN- based pull down assay
Method in brief: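 Cells were treated with compound at various doses for 4 h and then lysed. Lysates were incubated with biotinylated JNK-IN-7 and captured on streptavidin-coated beads. CDK14 capture was detected by western blot.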

[2] = molecular target: Cyclin-dependent kinase 14/Cyclin-Y (Homo sapiens, UniProt O94921+Q8ND76); experiment: Inhibition of recombinant GST-tagged human full length CDK14/cyclin Y (2 to end residues) preincubated for 30 mins by Lantha screen eu binding assay
Sequence of Cyclin-dependent kinase 14/Cyclin-Y (O94921 whole entry): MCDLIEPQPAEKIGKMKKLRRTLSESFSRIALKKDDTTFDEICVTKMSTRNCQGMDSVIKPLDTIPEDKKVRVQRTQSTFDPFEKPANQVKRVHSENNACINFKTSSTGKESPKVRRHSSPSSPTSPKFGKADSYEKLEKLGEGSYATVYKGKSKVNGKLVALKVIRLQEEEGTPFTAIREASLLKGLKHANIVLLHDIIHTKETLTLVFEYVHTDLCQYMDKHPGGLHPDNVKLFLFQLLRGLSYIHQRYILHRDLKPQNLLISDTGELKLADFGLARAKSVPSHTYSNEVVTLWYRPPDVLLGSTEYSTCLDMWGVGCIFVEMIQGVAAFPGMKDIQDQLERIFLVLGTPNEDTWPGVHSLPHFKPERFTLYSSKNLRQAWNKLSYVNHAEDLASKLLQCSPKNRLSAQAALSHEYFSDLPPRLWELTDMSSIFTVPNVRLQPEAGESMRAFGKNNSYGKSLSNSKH
Sequence of Cyclin-dependent kinase 14/Cyclin-Y (Q8ND76 2-341 limits assumed): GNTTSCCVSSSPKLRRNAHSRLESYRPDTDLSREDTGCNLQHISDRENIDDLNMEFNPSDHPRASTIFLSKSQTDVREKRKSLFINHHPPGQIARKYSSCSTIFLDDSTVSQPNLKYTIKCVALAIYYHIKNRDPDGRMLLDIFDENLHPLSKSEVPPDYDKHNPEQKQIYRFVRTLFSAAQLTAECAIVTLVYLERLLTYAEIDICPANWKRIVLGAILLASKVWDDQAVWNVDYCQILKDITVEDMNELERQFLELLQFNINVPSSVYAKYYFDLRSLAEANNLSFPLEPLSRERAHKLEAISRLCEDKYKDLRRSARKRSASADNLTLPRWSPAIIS
Method in brief: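 CDK14 binding was measured in a LanthaScreen binding assay. IC50 is the average of three replicates, reported ± standard error.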

Sequence of Cyclin-dependent kinase 14 (O94921 whole entry): as the sequence (O94921 whole entry) above

| IC50 [1] [µM] | IC50 [2] [µM] | SMILES |
| --- | --- | --- |
| 0.5 | – | C=CC(=O)Nc1cccc(C(=O)N2CCC(NC(=O)c3n[nH]cc3NC(=O)c3c(Cl)cccc3Cl)CC2)c1 |
| – | 0.017 | CN(C)CC=CC(=O)Nc1cccc(C(=O)Nc2ccc(NC(=O)c3n[nH]cc3NC(=O)c3c(Cl)cccc3Cl)cc2)c1 |
